Measurements: ChEMBL document CHEMBL1141348, “Cytotoxic cardenolide glycosides of Roupellina (Strophanthus) boivinii from the Madagascar rainforest” (J Nat Prod, 2007)

Test system: A2780
Assay: Antiproliferative activity against human A2780 cells
Type: functional, cell-based
Procedure, shortened: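 Growth inhibition of the drug-sensitive human ovarian cancer line A2780, measured at Virginia Polytechnic Institute and State University. IC50 is the concentration that inhibited 50% of cell growth. Actinomycin D was the positive control.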

| SMILES | IC50 [nM] |
| --- | --- |
| CO[C@H]1[C@@H](O[C@@H]2O[C@H](CO)[C@@H](O)[C@H](O)[C@H]2O)[C@@H](C)O[C@@H](O[C@H]2CC[C@@]3(C=O)[C@@H](CC[C@@H]4[C@@H]3CC[C@]3(C)[C@@H](C5=CC(=O)OC5)CC[C@]43O)C2)[C@@H]1OC(C)=O [BOIVINIDE F] | 540 |
| C[C@H]1[C@@H](O[C@H]2CC[C@@]3(C)[C@@H](CC[C@@H]4[C@@H]3CC[C@]3(C)[C@@H](C5=CC(=O)OC5)CC[C@]43O)C2)O[C@@H](C)[C@@H](O)[C@H]1O | 150 |
| CO[C@H]1C[C@H](O[C@H]2CC[C@@]3(C=O)[C@@H](CC[C@@H]4[C@@H]3CC[C@]3(C)[C@H](C5=CC(=O)OC5)CC[C@]43O)C2)O[C@H](C)[C@@H]1O[C@@H]1O[C@H](CO)[C@@H](O)[C@H](O)[C@H]1O [BOIVINIDE C] | 2900 |
| CO[C@H]1[C@@H](O)[C@H](O[C@H]2CC[C@@]3(C)[C@@H](CC[C@@H]4[C@@H]3CC[C@]3(C)[C@@H](C5=CC(=O)OC5)CC[C@]43O)C2)O[C@@H](C)[C@@H]1O[C@@H]1O[C@H](CO)[C@@H](O)[C@H](O)[C@H]1O | 150 |
| CO[C@@H]1[C@@H](O)[C@H](O[C@H]2CC[C@@]3(C=O)[C@@H](CC[C@@H]4[C@@H]3CC[C@]3(C)[C@@H](C5=CC(=O)OC5)CC[C@]43O)C2)O[C@H](C)[C@@H]1O[C@@H]1O[C@H](CO)[C@@H](O)[C@H](O)[C@H]1O [BOIVINIDE A] | 170 |
| C[C@H]1O[C@@H](O[C@H]2CC[C@@]3(C=O)[C@@H](CC[C@@H]4[C@@H]3CC[C@]3(C)[C@@H](C5=CC(=O)OC5)CC[C@]43O)C2)C[C@H](O)[C@H]1O | 150 |
| CO[C@H]1C[C@H](O[C@H]2CC[C@@]3(C=O)[C@@H](CC[C@@H]4[C@@H]3CC[C@]3(C)[C@@H](C5=CC(=O)OC5)CC[C@]43O)C2)O[C@H](C)[C@@H]1O[C@@H]1O[C@H](CO)[C@@H](O)[C@H](O)[C@H]1O [BOIVINIDE B] | 660 |
| CO[C@H]1C[C@H](O[C@H]2CC[C@@]3(C=O)[C@@H](CC[C@@H]4[C@@H]3CC[C@]3(C)[C@H](C5=CC(=O)OC5)CC[C@]43O)C2)O[C@H](C)[C@@H]1O | 3700 |
| C[C@H]1O[C@@H](O[C@H]2CC[C@@]3(C=O)[C@@H](CC[C@@H]4[C@@H]3CC[C@]3(C)[C@@H](C5=CC(=O)OC5)CC[C@]43O)C2)C[C@H](O)[C@H]1O[C@@H]1O[C@H](CO)[C@@H](O)[C@H](O)[C@H]1O [BOIVINIDE D] | 290 |
